Results as given in ChEMBL document CHEMBL3616436, “Synthesis, cytotoxicity and antimicrobial activity of thiourea derivatives incorporating 3-(trifluoromethyl)phenyl moiety” (Eur J Med Chem, 2015).
pEC50: −log10 of the molar value. Calls of active or inactive are those of the source. The calls are words filed in the database; no cut-off is given here.

Columns and labels:
[1] = Cytotoxicity against bovine MDBK cells assessed as cell viability after 48 to 96 hrs by MTT assay; assay type: cell-based, Bos taurus; settings: cattle
[2] = tested on: Candida albicans; test: Antimicrobial activity against Candida albicans ATCC 90028 after 24 hrs by twofold serial microdilution method; assay type: functional, organism-based
[3] = Antiviral activity against Bovine viral diarrhea virus 1-NADL ATCC VR-534 infected in MDBK cells assessed as protection against virus-induced cytopathogenicity after 3 to 4 days by MTT assay; assay type: functional, cell-based; settings: Bovine viral diarrhea virus isolates and strains, ATCC VR-534, MDBK
Outline: (§1)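 Cells seeded in 96-well plates (BHK 5x10^4, MDBK 3x10^4 cells/well), grown overnight to confluence, infected at m.o.i. 0.01 (BHK for Reo-1, MDBK for BVDV); serial compound dilutions in maintenance medium with 0.5% inactivated FBS added after 1 h; viability by MTT after 3–4 days at 37°C; EC50 for 50% protection by linear regression.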

[4] = tested on: Vesicular stomatitis virus; test: Antiviral activity against Vesicular stomatitis virus ATCC VR 1540 infected in African green monkey Vero 76 cells assessed as reduction of virus-plaque formation after 2 days by crystal violet staining; assay type: functional, organism-based; settings: ATCC VR 1540, Vero, 48 h
[5] = tested on: Human alphaherpesvirus 1; test: Antiviral activity against Human herpesvirus 1 KOS ATCC VR-1493 infected in African green monkey Vero 76 cells assessed as reduction of virus-plaque formation after 3 days by crystal violet staining; assay type: functional, organism-based; settings: Human alphaherpesvirus 1, KOS ATCC VR1493, Vero, 72 h
Outline: (§2)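 Plaque reduction: Vero-76 at 2x10^5 cells/well grown to confluent monolayers, infected 2 h at 50–100 PFU/well; after removing unadsorbed virus, overlay of D-MEM, 1% inactivated FBS, 0.75% methylcellulose with or without serial compound dilutions; 3 days at 37°C, fixed and stained with crystal violet in 50% ethanol, plaques counted; EC50 by linear regression.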

[6] = tested on: WIL2-NS; test: Cytotoxicity against human WIL2-NS cells after 96 hrs by MTT assay; assay type: functional
Outline: (§3)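 Leukaemia/lymphoma lines seeded at 1×10^5 cells/ml in RPMI-1640 with 10% FCS and penicillin/streptomycin; incubated with serial dilutions at 37°C, 5% CO2; viability by MTT after 96 h; value is concentration reducing proliferation by 50%, with untreated controls undergoing at least three rounds of multiplication.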

[7] = Cytotoxicity against African green monkey Vero 76 cells assessed as cell viability after 48 to 96 hrs by crystal violet staining; assay type: cell-based; settings: chlorocebus sabaeus
[8] = tested on: Escherichia coli; test: Antimicrobial activity against Escherichia coli ATCC 25922 after 18 hrs by twofold serial microdilution method; assay type: functional, organism-based
[9] = tested on: Candida albicans; test: Antimicrobial activity against Candida albicans ATCC 10231 after 24 hrs by twofold serial microdilution method; assay type: functional, organism-based
[10] = Cytotoxicity against BHK cells assessed as cell viability after 48 to 96 hrs by MTT assay; assay type: cell-based, Mesocricetus auratus; settings: hamster
[11] = tested on: Pseudomonas aeruginosa; test: Antimicrobial activity against Pseudomonas aeruginosa ATCC 15442 after 18 hrs by twofold serial microdilution method; assay type: functional, organism-based
[12] = tested on: Escherichia coli; test: Antimicrobial activity against Escherichia coli ATCC 10538 after 18 hrs by twofold serial microdilution method; assay type: functional, organism-based
[13] = tested on: Coxsackievirus B5; test: Antiviral activity against Human coxsackievirus B5 ATCC VR-29 infected in African green monkey Vero 76 cells assessed as reduction of virus-plaque formation after 3 days by crystal violet staining; assay type: functional, organism-based; settings: Enterovirus B, ATCC VR-29, Vero, 72 h; outline: as §2
[14] = tested on: Mammalian orthoreovirus 1; test: Antiviral activity against Reovirus type-1 ATCC VR-214 infected in BHK cells assessed as protection against virus-induced cytopathogenicity after 3 to 4 days by MTT assay; assay type: functional, cell-based; settings: Mammalian orthoreovirus 1, ATCC VR-214, BHK; outline: as §1
[15] = tested on: Pseudomonas aeruginosa; test: Antimicrobial activity against Pseudomonas aeruginosa ATCC 27863 after 18 hrs by twofold serial microdilution method; assay type: functional, organism-based
[16] = tested on: Poliovirus 1; test: Antiviral activity against Poliovirus type 1 ATCC VR-1562 infected in African green monkey Vero 76 cells assessed as reduction of virus-plaque formation after 2 days by crystal violet staining; assay type: functional, organism-based; settings: Enterovirus C, ATCC VR-1562, Vero, 48 h
[17] = tested on: CCRF-SB; test: Cytotoxicity against human CCRF-SB cells after 96 hrs by MTT assay; assay type: functional; outline: as §3
[18] = tested on: Escherichia coli; test: Antimicrobial activity against Escherichia coli NCTC 8196 after 18 hrs by twofold serial microdilution method; assay type: functional, organism-based
[19] = tested on: Yellow fever virus; test: Antiviral activity against Yellow fever virus 17D infected in BHK cells assessed as protection against virus-induced cytopathogenicity after 3 to 4 days by MTT assay; assay type: functional, cell-based
[20] = Cytotoxicity against human MT4 cells; assay type: cell-based
[21] = tested on: Bordetella bronchiseptica; test: Antimicrobial activity against Bordetella bronchiseptica ATCC 4617 after 18 hrs by twofold serial microdilution method; assay type: functional, organism-based
[22] = tested on: Human immunodeficiency virus 1; test: Antiviral activity against HIV1 3B infected in human MT4 cells assessed as protection against virus-induced cytopathogenicity by MTT assay; assay type: functional, organism-based; settings: Human immunodeficiency virus 1, 3B
[23] = tested on: Candida parapsilosis; test: Antimicrobial activity against Candida parapsilosis ATCC 22019 after 24 hrs by twofold serial microdilution method; assay type: functional, organism-based
[24] = tested on: CCRF-CEM; test: Cytotoxicity against human CCRF-CEM cells after 96 hrs by MTT assay; assay type: functional; outline: as §3
[25] = tested on: Pseudomonas aeruginosa; test: Antimicrobial activity against Pseudomonas aeruginosa NCTC 6749 after 18 hrs by twofold serial microdilution method; assay type: functional, organism-based
[26] = tested on: Vaccinia virus; test: Antiviral activity against Human Vaccinia virus ATCC VR-1549 infected in African green monkey Vero 76 cells assessed as reduction of virus-plaque formation after 3 days by crystal violet staining; assay type: functional, organism-based; settings: Orthopoxvirus vaccinia, ATCC VR-1549, Vero, 72 h

For `FC(F)(F)c1cccc(NC(=S)Nc2ccc(I)cc2)c1`, the CC50 [1] was 9.5 µM, the Activity [2] was “inactive” and the pEC50 [3] was under 5.02. It also gave a pEC50 [4] of under 5.02, a pEC50 [5] of under 5.02 and a CC50 [6] of 8 µM. The CC50 [7] was 9.5 µM, the Activity [8] was “inactive” and the Activity [9] was “inactive”. The CC50 [10] was 9.4 µM, the Activity [11] was “inactive” and the Activity [12] was “inactive”. The pEC50 [13] was under 5.02, the pEC50 [14] was under 5.03 and the Activity [15] was “inactive”. For the same compound, the pEC50 [16] was under 5.02, the CC50 [17] was 9.1 µM and the Activity [18] was “inactive”. For the same compound, the pEC50 [19] was under 5.03, the CC50 [20] was 10 µM and the Activity [21] was “inactive”. The pEC50 [22] was under 4.98, the Activity [23] was “inactive” and the CC50 [24] was 8 µM. The Activity [25] was “inactive” and the pEC50 [26] was under 5.02.
